# Test results: ChEMBL document CHEMBL1146843, “Synthesis and properties of benzo[a]phenoxazinium chalcogen analogues as novel broad-spectrum antimicrobial photosensitizers” (J Med Chem, 2006)
# What was measured:
# [1] = Partition coefficient, log P at pH 7.4; format: physicochemical; details: octanol/water
# Candida albicans [2] = assay: Photodynamic inactivation of Candida albicans ATCC 18804 at the fluence of 64 J/cm2 light at 20 uM after 10 mins; format: functional
# Outline: (§1)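 Exponential cultures were used: bacteria about 10^8 cells/mL in BHI, Candida in YM. Cells were dark-incubated with dye for 10 min at room temperature, then washed and resuspended in PBS without Ca2+/Mg2+. Illumination used 30-nm band-pass red light (630, 652 or 660 ± 15 nm per dye) at 60–100 mW/cm2 and room temperature. Ten-fold serial dilutions were plated on BHI agar at 37 °C overnight. CFU survival was expressed relative to untreated cells, in triplicate.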
# Enterococcus faecalis [3] = assay: Photodynamic inactivation of Enterococcus faecalis ATCC 29212 at the fluence of 64 J/cm2 light at 2 uM after 10 mins; format: functional; outline: as §1
# Escherichia coli [4] = assay: Photodynamic inactivation of Escherichia coli ATCC 25922 at the fluence of 64 J/cm2 light at 5 uM after 10 mins; format: functional; outline: as §1
# Escherichia coli [5] = assay: Cellular uptake in Escherichia coli ATCC 25922 at 5 uM after 10 mins; format: functional, organism-based
# Outline: (§2)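 Exponential-phase cells (bacteria in BHI, yeast in YM, 37 °C, 150 rpm) were incubated with dye in the dark for 10 min at room temperature. Centrifugation at 1550g for 6 min removed unbound dye, and pellets were resuspended in PBS without Ca2+/Mg2+. Pellets were dissolved in 10% SDS for ≥24 h. Fluorescence peak height was read at the dye-specific excitation and emission, against SDS calibration curves. Means of three experiments.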
# Candida albicans [6] = assay: Photodynamic inactivation of Candida albicans ATCC 18804 at the fluence of 80 J/cm2 light at 20 uM after 10 mins; format: functional; outline: as §1
# Candida albicans [7] = assay: Cellular uptake in Candida albicans ATCC 18804 at 20 uM after 10 mins; format: functional, organism-based; outline: as §2
# Escherichia coli [8] = assay: Photodynamic inactivation of Escherichia coli ATCC 25922 at the fluence of 80 J/cm2 light at 5 uM after 10 mins; format: functional; outline: as §1
# Enterococcus faecalis [9] = assay: Photodynamic inactivation of Enterococcus faecalis ATCC 29212 at the fluence of 80 J/cm2 light at 2 uM after 10 mins; format: functional; outline: as §1
# Candida albicans [10] = assay: Photodynamic inactivation of Candida albicans ATCC 18804 at the fluence of 4 J/cm2 light at 20 uM after 10 mins; format: functional; outline: as §1
# Enterococcus faecalis [11] = assay: Cellular uptake in Enterococcus faecalis ATCC 29212 at 2 uM after 10 mins; format: functional, organism-based; outline: as §2
# Escherichia coli [12] = assay: Photodynamic inactivation of Escherichia coli ATCC 25922 at the fluence of 32 J/cm2 light at 5 uM after 10 mins; format: functional; outline: as §1
# Enterococcus faecalis [13] = assay: Photodynamic inactivation of Enterococcus faecalis ATCC 29212 at the fluence of 8 J/cm2 light at 2 uM after 10 mins; format: functional; outline: as §1
logD [1],Structure (SMILES),Activity (Candida albicans [2]) [%],Activity (Enterococcus faecalis [3]) [%],Activity (Escherichia coli [4]) [%],Drug uptake (Escherichia coli [5]) [%],Activity (Candida albicans [6]) [%],Drug uptake (Candida albicans [7]) [%],Activity (Escherichia coli [8]) [%],Activity (Enterococcus faecalis [9]) [%],Activity (Candida albicans [10]) [%],Drug uptake (Enterococcus faecalis [11]) [%],Activity (Escherichia coli [12]) [%],Activity (Enterococcus faecalis [13]) [%]
2.76,CC/N=c1/cc2sc3cc(N(CC)CC)ccc3nc-2c2ccccc12.Cl,>98,>99.9,>99,75,,,,,,,,
2.69,CC/N=c1/cc2oc3cc(N(CC)CC)ccc3nc-2c2ccccc12.Cl,,,,,>97,75,90,95,,,,

Structure (SMILES),logD [1],Activity (Candida albicans [2]) [%],Activity (Enterococcus faecalis [3]) [%],Activity (Escherichia coli [4]) [%],Drug uptake (Escherichia coli [5]) [%],Activity (Candida albicans [6]) [%],Drug uptake (Candida albicans [7]) [%],Activity (Escherichia coli [8]) [%],Activity (Enterococcus faecalis [9]) [%],Activity (Candida albicans [10]) [%],Drug uptake (Enterococcus faecalis [11]) [%],Activity (Escherichia coli [12]) [%],Activity (Enterococcus faecalis [13]) [%]
CC/N=c1/cc2[se]c3cc(N(CC)CC)ccc3nc-2c2ccccc12.Cl,2.08,,,,,,,,,> 99,75,>100,>99.999
